Data reported in ChEMBL document CHEMBL1122699, “A reappraisal of the effect upon thymidine kinase of thymidine derivatives carrying large groups at the 5'-position” (J Med Chem, 1984).

Key:
[1] = Thymidine kinase activity was measured by nonradiochemical assay method + TdR (percentage of the control rate measured in the presence of 5 uM Tdr)
Method in brief: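 Conditions match the radiochemical assay, but with 5 µM unlabeled TdR: 10 min at 37 °C, stopped by 20-fold dilution in ice-cold water. Nucleotides separated from nucleosides, freeze-dried, dephosphorylated overnight with alkaline phosphatase, then quantified as nucleosides by C18 HPLC (A254/A280). Expressed as % of the control rate with 5 µM TdR, mean of ≥2 experiments.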

[2] = Thymidine kinase activity was measured by radio chemical assay method
Method in brief: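 Same L1210 ammonium sulfate enzyme fraction and mix: 5 µM [3H]TdR, 2 mM ATP, 1 mM MgCl2, 10% Me2SO, 45 mM Tris-HCl pH 7.8, 37 °C. Stopped by boiling. [3H]TMP bound to PEI-cellulose squares and counted. Run in parallel with the HPLC assay. Activity given as % of the control rate, mean of at least two experiments.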

L1210 [3] = assay: The compound was tested for inhibition of thymidine kinase using […] at concentration 250 uM in L1210 cells; assay type: cell-based
Method in brief: (§1)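 Enzyme: L1210 ascites cell sonicate (50 mM Tris-HCl pH 7.8, 150 mM KCl), 100000g supernatant precipitated at 30% ammonium sulfate saturation. Reaction mix: 5 µM [3H]TdR, 2 mM ATP, 1 mM MgCl2, 10% Me2SO, 45 mM Tris pH 7.8, compound added in Me2SO. Run 10 min at 37 °C, stopped by boiling. [3H]TMP captured on PEI-cellulose, eluted with HCl, counted. % inhibition given as mean ± SE of n determinations.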

[4] = Thymidine kinase activity was measured by nonradiochemical assay method - TdR (percentage of the control rate measured in the presence of 5 µM TdR)
L1210 [5] = assay: The compound was tested for inhibition of thymidine kinase using […] at concentration 50 uM in L1210 cells; assay type: cell-based; method in brief: as §1
L1210 [6] = assay: The compound was tested for inhibition of thymidine kinase using […] at concentration 125 uM in L1210 cells; assay type: cell-based; method in brief: as §1
L1210 [7] = assay: The compound was tested for inhibition of thymidine kinase using […] at concentration 200 uM in L1210 cells; assay type: cell-based; method in brief: as §1

Row | Compound | Activity [1] | Activity [2] | inhibition (L1210 [3]) [%] | Activity [4] | inhibition (L1210 [5]) [%] | inhibition (L1210 [6]) [%] | inhibition (L1210 [7]) [%]
1 | Cc1cn([C@H]2C[C@H](O)[C@@H](COC(=O)COc3ccc(OCc4ccccc4)cc3)O2)c(=O)[nH]c1=O | 152 | 65 | 33 | 118 |  |  | 
2 | Cc1cn([C@H]2C[C@H](O)[C@@H](CN)O2)c(=O)[nH]c1=O | 27 | 26 |  | 0 | 76 |  | 
3 | Cc1cn(C2CC(O)C(CNC(=O)COc3ccc(OCc4ccc([N+](=O)[O-])cc4)cc3)O2)c(=O)[nH]c1=O (stereo not given) |  |  |  |  |  | 1 | 
4 | Cc1cn([C@H]2C[C@H](O)[C@@H](COCCOc3ccc(OCc4ccccc4)cc3)O2)c(=O)[nH]c1=O |  |  |  |  |  |  | 14
5 | Cc1cn([C@H]2C[C@H](O)[C@@H](COC(=O)COc3ccc(OCc4ccc([N+](=O)[O-])cc4)cc3)O2)c(=O)[nH]c1=O | 144 | 62 |  | 110 |  |  | 35
6 | Cc1cn(C2CC(O)C(CNC(=O)COc3ccc(OCc4ccccc4)cc3)O2)c(=O)[nH]c1=O (stereo not given) |  |  |  |  |  | 0 | 
